Assay outcomes (PubChem)
Shown are actives, neighbours in structure and some others; about 2.4% of the full set was active somewhere.
NadD block: inhibitors of S. aureus NadD, primary screen, biochemical, colorimetric, uHTS; 360,000 compounds, 0.78% hits; AID 602399, 2012; inhibition, % at 20 µM; Nicotinate-nucleotide adenylyltransferase NadD (Staphylococcus aureus N315); purified NadD enzyme, colorimetric absorbance read-out; in the data active means inhibition above about 26%
Scp1 inh: Scp-1 phosphatase inhibitors, primary screen, biochemical, colorimetric, uHTS; Carboxy-terminal domain RNA polymerase II polypeptide A small phosphatase 1 (Homo …; Recombinant Scp1, phosphopeptide, malachite green phosphate absorbance; inhibition, % at 20 µM; 340,000 compounds, 0.88% hits;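 active means inhibition above about 50% at 20 µM, limit read from the data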;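 further: plate controls were DMSO wells with enzyme for no effect and wells lacking enzyme for full effect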
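Test system: SCP-1 catalytic domain; Buffer or medium: Acidic Tris acetate buffer with magnesium and detergent; Also added: Phosphorylated 17-residue peptide substrate; Compound: single 20 µM dose, 1% DMSO; Schedule: enzyme reaction 45 min at room temperature, colour 5 min, stabilisation 30 min; Signal: Phosphate-binding colour reagent, absorbance read at 630 nm.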
LMPTP inh: LMPTP phosphatase inhibitors, primary screen, biochemical, fluorescence intensity, uHTS; recombinant LMPTP-A, OMFP fluorogenic substrate; inhibition, % at 20 µM; 360,000 compounds, 0.22% hits; AID 651560, 2012;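 active means compounds that cut the enzyme signal by at least half of the control window in the single-dose screen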;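 further: plate controls were DMSO wells with enzyme plus substrate for no effect and substrate without enzyme for full effect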
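Assay system: LMPTP-A, protein tyrosine phosphatase of low molecular weight / Medium: pH 6.0 Bis-Tris buffer with DTT and Triton X-100 / Schedule: 50 min enzyme reaction at room temperature, protected from light / Measured by: endpoint fluorescence intensity from OMFP dephosphorylation / Read-out basis: % inhibition relative to no-enzyme and uninhibited control wells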
SUMO1 PPI mod: modulators of SUMO1 protein-protein interactions, primary screen, biochemical, uHTS; 360,000 compounds, 0.33% hits; inhibition, % at 20 µM; SUMO1 binding to a labelled peptide, TR-FRET, 1 h; in the data active means inhibition above about 37%
Target sequence (P63165 whole entry, looked up): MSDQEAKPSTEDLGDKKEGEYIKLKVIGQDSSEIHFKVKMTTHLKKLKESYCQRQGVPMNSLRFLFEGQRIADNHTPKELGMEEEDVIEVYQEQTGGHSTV
STEP block: STEP phosphatase inhibitors, primary screen, biochemical, fluorescence intensity, uHTS. recombinant STEP, OMFP fluorogenic substrate. 360,000 compounds, 0.25% hits. inhibition, % at 20 µM;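 active means inhibition at 20 µM, scaled per plate between control wells, above about 37%, limit read from the data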;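 further: 0% = DMSO with enzyme and substrate and 100% = substrate only without enzyme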
Target sequence (P54829 whole entry, looked up): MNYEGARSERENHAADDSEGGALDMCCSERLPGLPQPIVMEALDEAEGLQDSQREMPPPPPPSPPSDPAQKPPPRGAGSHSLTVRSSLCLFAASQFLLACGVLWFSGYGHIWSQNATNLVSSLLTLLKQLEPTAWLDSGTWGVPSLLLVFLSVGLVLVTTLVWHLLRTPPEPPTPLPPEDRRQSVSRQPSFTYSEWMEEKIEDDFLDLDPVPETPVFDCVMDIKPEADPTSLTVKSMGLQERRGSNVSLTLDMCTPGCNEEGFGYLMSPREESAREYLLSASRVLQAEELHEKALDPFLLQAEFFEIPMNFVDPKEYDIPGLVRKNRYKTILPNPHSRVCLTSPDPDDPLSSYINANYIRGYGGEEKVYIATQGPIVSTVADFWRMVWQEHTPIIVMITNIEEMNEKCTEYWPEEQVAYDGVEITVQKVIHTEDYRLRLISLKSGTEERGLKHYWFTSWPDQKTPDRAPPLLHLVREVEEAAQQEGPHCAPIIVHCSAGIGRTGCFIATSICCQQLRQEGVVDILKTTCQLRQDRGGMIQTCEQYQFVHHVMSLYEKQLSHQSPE
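Assay system: isolated STEP enzyme / Timing: 20 min at room temperature, dark / Doses: 20 µM, 1% DMSO / Technique: fluorescence intensity, excitation 480 nm, emission 540 nm / Reagent: fluorogenic phosphatase substrate OMFP at 25 µM final / Measure: percent inhibition scaled to no-enzyme and uninhibited-enzyme controls, plate-pattern corrected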
DNMT1 inh: human DNMT1 methyltransferase inhibitors, primary screen, biochemical, molecular beacon, fluorescence, HinP1I cleavage, uHTS; DNA (cytosine-5)-methyltransferase 1 (Homo sapiens), P26358; inhibition (reported as % activation of signal), % at 10 µM; 360,000 compounds, 0.83% hits; in the data active means inhibition above about 50%
Scp1 confirm: Scp-1 phosphatase inhibitors, retest, confirmation, biochemical, colorimetric, single concentration | shares compounds with Scp1 inh | recombinant SCP-1 catalytic domain, phosphate release, malachite green absorbance | inhibition, % at 20 µM | 2,500 compounds, 61% hits;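 further: plate controls were DMSO with enzyme for no effect and buffer wells lacking enzyme for full effect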
Scp-1 MG ctr: colorimetric readout interference by compounds, confirmation, artefact control for Scp-1 inhibitor project, biochemical, single concentration | shares compounds with Scp1 inh | Colorimetric interference counterscreen, malachite green absorbance 630 nm | apparent inhibition (interference), % at 20 µM | 2,500 tested, under 10 active;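 further: compounds added after enzyme reaction finished so only phosphate colour detection is probed; plate controls were DMSO wells with completed Scp-1 reaction for no effect and substrate wells lacking enzyme for full effect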
Scp1 DSF: Scp-1 binding by thermal shift, confirmation, orthogonal assay for Scp-1 inhibitor project, biophysical, differential scanning fluorimetry; shares compounds with Scp1 inh; thermal shift relative to vanadate control, % at 40 µM; 1,500 compounds, 25% hits; Recombinant SCP1, Sypro Orange thermal shift Tm;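 active means substances whose mean melting-temperature shift, as a percentage of the reference inhibitor's shift, reaches about 5.3%, limit read from the data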;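 further: 0% = Tm of DMSO wells and 100% = Tm with sodium orthovanadate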
Numbers without * were called inactive.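 How the source made its calls, unless noted: active means inhibition of at least 30% at 20 µM; inactive means the rest.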

O=C(N/N=C/C(Cl)=C/c1ccc([N+](=O)[O-])cc1)C(=O)Nc1ccc(C(=O)O)cc1 was read as NadD block 4, Scp1 inh 85*, LMPTP inh 22, SUMO1 PPI mod 3, STEP block 34, DNMT1 inh 46, Scp1 confirm 62*, Scp-1 MG ctr -16 and Scp1 DSF -3.
`O=C1NC[C@H](Cc2ccccc2)N(C[C@@H]2CCCN2C[C@H](Cc2ccccc2)N2C[C@H](Cc3ccccc3)N(CC3CCCCC3)C(=O)C2=O)C1=O` gave NadD block 22, LMPTP inh 4, SUMO1 PPI mod 15, STEP block 4 and DNMT1 inh -6.
`Cc1ccc(C)c(N2CCN(C(=O)c3ccc(CSc4nc5ccncc5[nH]4)cc3)CC2)c1` gave NadD block 8, Scp1 inh 56*, LMPTP inh 28, SUMO1 PPI mod -2, STEP block 0, DNMT1 inh -4, Scp1 confirm -16 and Scp-1 MG ctr -4.
C=C(C)CN=C1SC(C(=O)Nc2sc3c(c2C(=O)OC)CCC3)C(N)=C1C(N)=O (centres undefined) was read as NadD block 12, Scp1 inh -10, LMPTP inh 3, SUMO1 PPI mod 0, STEP block -1 and DNMT1 inh -26.
`COc1cc(CC2COC(c3ccc(O)c(OC)c3)C2COC(C)=O)ccc1O` (centres undefined) gave NadD block 10, Scp1 inh 85*, LMPTP inh 13, SUMO1 PPI mod 18, STEP block -4, DNMT1 inh 63*, Scp1 confirm 61*, Scp-1 MG ctr -13 and Scp1 DSF 5.
Screening Cc1nc(SCC#N)c2c3c(sc2n1)CCC3 returned NadD block -5, Scp1 inh -7, LMPTP inh -3, SUMO1 PPI mod -3, STEP block 2 and DNMT1 inh 5.
Screening O=C(Nc1cccc2ncccc12)c1ccccc1F returned NadD block 4, Scp1 inh -4, LMPTP inh 0, SUMO1 PPI mod -5, STEP block -1 and DNMT1 inh -3.
O=C(O)CC(Sc1n[nH]c(=S)s1)C(=O)O (centres undefined) was read as NadD block 6, Scp1 inh 79*, LMPTP inh -1, SUMO1 PPI mod 5, STEP block 4, DNMT1 inh 0, Scp1 confirm 36*, Scp-1 MG ctr -18 and Scp1 DSF 1.
CC1(C)OC(=O)C(=Cc2ccc(-c3ccc(Cl)c(C(=O)O)c3)o2)C(=O)O1 was read as NadD block 5, Scp1 inh 57*, LMPTP inh 1, SUMO1 PPI mod 18, STEP block 8, DNMT1 inh 52*, Scp1 confirm 57*, Scp-1 MG ctr -9 and Scp1 DSF -10.
Screening Cn1c(=O)cc(SCC(=O)NCc2ccc(F)cc2)c2ccccc21 returned NadD block 0, Scp1 inh -6, LMPTP inh -1, SUMO1 PPI mod 0, STEP block 2, DNMT1 inh 2, Scp1 confirm -19 and Scp-1 MG ctr -16.
`O=C(Nc1ncc2c(n1)CC(c1ccco1)CC2=O)c1ccccc1` (centres undefined) gave NadD block -4, Scp1 inh -8, LMPTP inh 5, SUMO1 PPI mod -4, STEP block 0 and DNMT1 inh -1.
COc1ccc(Cl)c2sc(N(CCN(C)C)C(=O)C3=COCCO3)nc12 was read as NadD block -9, Scp1 inh 91*, LMPTP inh 0, SUMO1 PPI mod -1, STEP block 0, DNMT1 inh 0, Scp1 confirm -13 and Scp-1 MG ctr -12.
For O=C(Oc1ccccc1C(=O)N1CCOCC1)c1ccc(F)cc1 the results were NadD block -5, Scp1 inh 97*, LMPTP inh 2, SUMO1 PPI mod 4, STEP block 2, DNMT1 inh 0, Scp1 confirm 0 and Scp-1 MG ctr -5.
For CC(=O)Nc1cc2c(c(Cl)c1Cl)-c1ccccc1C2=O the results were NadD block -10, Scp1 inh 80*, LMPTP inh 23, SUMO1 PPI mod 37, STEP block 6, DNMT1 inh 17, Scp1 confirm -15 and Scp-1 MG ctr -13.
Screening CCOc1cccc(CN2CCN(CCc3ccccc3)C(CCO)C2)c1O (centres undefined) returned NadD block -2, Scp1 inh 4, LMPTP inh 0, SUMO1 PPI mod 3, STEP block -2 and DNMT1 inh 3.
For O=C(Nc1ccc(F)cc1)c1cccc(N2C(=O)c3ccccc3C2=O)c1 the results were NadD block -8, Scp1 inh 82*, LMPTP inh 1, SUMO1 PPI mod 21, STEP block 13, DNMT1 inh 0, Scp1 confirm 55*, Scp-1 MG ctr -5 and Scp1 DSF -3.
For Cc1cccc(NC(=O)COC(=O)c2c(-c3ccccc3)noc2C)c1 the results were NadD block 4, LMPTP inh 2, SUMO1 PPI mod -3, STEP block 0 and DNMT1 inh 1.
`COc1cccc(-c2cc(C(=O)NCC3CCCO3)on2)c1` (centres undefined) gave NadD block -2, Scp1 inh -9, LMPTP inh -1, SUMO1 PPI mod 9, STEP block 2 and DNMT1 inh -1.
O=C(N/N=C\c1cccnc1)c1cc(-c2ccc(Cl)s2)[nH]n1 was read as NadD block 0, Scp1 inh 62*, LMPTP inh 34, SUMO1 PPI mod -9, STEP block 8, DNMT1 inh 9, Scp1 confirm 53*, Scp-1 MG ctr -18 and Scp1 DSF 5.
